Measurements taken from article PMC3470735 (Nuclear medicine and biology, 2012).
Entries after “also recorded” stand apart in the source; their conditions may differ.

How the values were obtained:
[1] = Biodistribution of 64Cu-labeled BFCs in female SCID mice; assay type: in vivo; conditions: for radioactivity in blood (%ID/g): 24 h post-injection; for decrease of %ID/g in kidney by 24 h: by 24 h relative to 1 h
Outline: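 Female SCID mice, n = 4/group, received 64Cu-labeled chelator (0.74 MBq in 100 μL saline) by tail-vein injection; labeling was done in 0.1 M NH4OAc, pH 5.5. At 1, 4 and 24 h, mice were anesthetized with 1-2% isoflurane and killed by cervical dislocation. Blood, lung, liver, spleen, pancreas, kidney, muscle and bone were weighed and gamma-counted. %ID/g was decay-corrected and normalized to tissue weight.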

[2] = Complexation kinetics with Cu; assay type: physicochemical; conditions: ligand 1 mM, Cu(II) 7 μM, AAIII 14 μM, 0.15 M NH4OAc pH 5.0, room temperature, 1 h
Outline: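 Cu(II)–Arsenazo III reagent made in metal-free 0.15 M NH4OAc, pH 5.0 (14 μM AAIII, 7 μM Cu(II)), kept in the dark and stirred 2 h to equilibrate. Instrument zeroed against AAIII alone. Test compound was added from a 1 mM solution into the Cu(II)–AAIII cells at room temperature. A610 was read every 30 s for 1 h and compared with Cu(II)–AAIII alone.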

[3] = cited from earlier work
[4] = In vitro rat serum stability of 64Cu-labeled chelators; assay type: in vitro ADME; conditions: 37 °C, 48 h incubation, TLC
Outline: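 Chelator was labeled with 64Cu in 0.1 M NH4OAc, pH ~5.5. Labeled complex (10 μL, ~3.7 MBq) was added to 90 μL rat serum at 37 °C. Aliquots taken at 1, 2, 4, 24 and 48 h were run on C-18 TLC in 10% NH4OAc:MeOH (3:7), and percent 64Cu still bound was determined.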

Question: For `O=C(O)CNC(Cc1ccc([N+](=O)[O-])cc1)CN1CCN(CC(=O)O)CCN(CC(=O)O)CC1` (stereo not shown) [C-NE3TA, 4-carboxymethyl-7-[2-(carboxymethyl-amino)-3-(4-nitro-phenyl)-propyl]-[1,4,7]triazonan-1-yl-acetic acid], which “radioactivity in blood (%ID/g)” value [1] is on record?
Answer: 0.18 ± 0.06 %ID/g

Question: And the “decrease of %ID/g in kidney by 24 h” value [1]?
Answer: 60%

Question: What about the “complexation kinetics with Cu(II)” value [2] of the same compound?
Answer: formed complexes with Cu(II) almost immediately; also recorded: rapidly formed complexes with Cu(II)

Question: Which “radioactivity in blood (%ID/g)” value [1] does the source give for `O=C(O)CN1CCN(CCN(CC(=O)O)Cc2ccc([N+](=O)[O-])cc2)CCN(CC(=O)O)CC1` [N-NE3TA, 4-carboxymethyl-7-[2-[carboxymethyl-(4-nitro-benzyl)-amino]-ethyl]-[1,4,7]triazonan-1-yl-acetic acid] here?
Answer: 0.13 ± 0.06 %ID/g

Question: And the “decrease of %ID/g in kidney by 24 h” value [1]?
Answer: 60%

Question: And the “complexation kinetics with Cu(II)” value [2]?
Answer: formed complexes with Cu(II) almost immediately; also recorded: rapidly formed complexes with Cu(II)

Question: For `O=C(O)CNCCN1CCN(CC(=O)O)CCN(CC(=O)O)CC1` [NE3TA], which “stability of 64Cu complex in rat serum” value [3] is on record?
Answer: high stability

Question: For `Nc1ccc(CC2CN(CC(=O)O)CCN(CC(=O)O)CCN(CC(=O)O)CCN2CC(=O)O)cc1` (stereo not shown) [p-NH2-Bn-DOTA, 2-(4-aminobenzyl)-1,4,7,10-tetraazacyclododecane-1,4,7,10-tetraacetic acid, reference compound], which “radioactivity in blood (%ID/g)” value [1] is on record?
Answer: 0.47 ± 0.17 %ID/g

Question: And the “percentage of intact 64Cu complex in rat serum” value [4]?
Answer: 93.9%

Question: Which “percentage of intact 64Cu complex in rat serum” value [4] does the source give for `Nc1ccc(C[C@H]2CN(CC(=O)O)CCN(CC(=O)O)CCN2CC(=O)O)cc1` [p-NH2-Bn-NOTA, S-2-(4-aminobenzyl)-1,4,7-triazacyclononane-1,4,7-triacetic acid] here?
Answer: 97.9%
